High-throughput results from PubChem BioAssay.
NRP1-CendR mod: modulators of CendR peptide binding to human neuropilin-1; O14786; FAM-RPARPAR peptide binding to NRP-1, fluorescence polarization; inhibition, % at 25 µM; 360,000 tested, 0.85% active; AID 602438;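 active = inhibition or corrected inhibition above about 18%, plus a signal ratio from 0.5 to 1.5, limit read from the data, passing the limit was not always enough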
Lipid droplet: hepatic lipid droplet formation modulation. AML12 mouse hepatocytes, oleate lipid droplets, BODIPY imaging. inhibition, % at 6.5 µM. 240,000 tested, 0.4% active;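 active = lipid droplet intensity inhibited by at least 50%, with more than 500 cells counted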
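material = mouse AML12 hepatocyte cell line, fixed after treatment | also added = 100 µM oleic acid challenge | doses = compound at 6.5 µM only | schedule = overnight exposure | technique = Image-based BODIPY and DAPI two-channel analysis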
sPLA2-III inh: Inhibits HGIII-sPLA2 liposome hydrolysis, primary screen; Q9NZ20; QFRET BODIPY PC-A2 liposome hydrolysis, fluorescence; inhibition, % at 12.2 µM; 370,000 tested, 0.56% active; AID 743126;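 active = inhibition above mean plus 3 SD of compounds lying within the high and low control bounds, cut at about 19% in these data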;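 note: 0% = median of test compound wells and 100% = no enzyme DMSO wells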
M18AAP inhibitor: blocks P. falciparum M18 aspartyl aminopeptidase; 290,000 tested, 1.2% active; inhibition, % at 7.35 µM; recombinant PfM18AAP, H-Glu-NHMec fluorogenic cleavage;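 active = inhibition above the campaign mean inhibition over all tested compounds plus 3 SD, cut at about 28% in these data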;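 note: 0% = plate median of test compound wells and 100% = 2 mM ZnCl2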
Arrestin-AP2 inh: inhibitors of human beta-arrestin and AP2 interaction. FITC-arrestin peptide / GST-AP2 beads, flow cytometry; AP2 beta2 appendage carries R879A mutation. AID 504490. 340,000 tested, 0.31% active. inhibition, % at 10 µM;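 active = inhibition above a set limit, near 3 SD of compounds lacking own fluorescence, cut at about 54% in these data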;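 note: plate controls were DMSO wells for no effect and 5 µM unlabelled arrestin peptide for full effect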
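system = GST-tagged AP2 beta2-adaptin appendage (R879A) on 4 µm glutathione beads | reagent = FITC-labelled arrestin peptide probe, 50 nM final | schedule = compound with beads 12 min RT, then probe 1 h RT | signal = HyperCyt-sampled flow cytometry, FL1 channel, ex 488/em 535 nm | read-out = percent response from loss of bead-bound FITC fluorescence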
HTR2A ag: mouse HTR2A agonism via beta-arrestin recruitment | 360,000 tested, 0.66% active | CHO-K1 mHTR2A beta-arrestin complementation, luminescence; percent of 30 µM serotonin response | AID 624169 | P35363 | activation, % at 7.6 µM;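 active = activation above a run cutoff, the mean activation of all tested compounds plus 3 SD, cut at about 14% in these data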;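 note: 0% = plate median of compound wells and 100% = 30 µM serotonin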
Target sequence (P35363 whole entry, looked up): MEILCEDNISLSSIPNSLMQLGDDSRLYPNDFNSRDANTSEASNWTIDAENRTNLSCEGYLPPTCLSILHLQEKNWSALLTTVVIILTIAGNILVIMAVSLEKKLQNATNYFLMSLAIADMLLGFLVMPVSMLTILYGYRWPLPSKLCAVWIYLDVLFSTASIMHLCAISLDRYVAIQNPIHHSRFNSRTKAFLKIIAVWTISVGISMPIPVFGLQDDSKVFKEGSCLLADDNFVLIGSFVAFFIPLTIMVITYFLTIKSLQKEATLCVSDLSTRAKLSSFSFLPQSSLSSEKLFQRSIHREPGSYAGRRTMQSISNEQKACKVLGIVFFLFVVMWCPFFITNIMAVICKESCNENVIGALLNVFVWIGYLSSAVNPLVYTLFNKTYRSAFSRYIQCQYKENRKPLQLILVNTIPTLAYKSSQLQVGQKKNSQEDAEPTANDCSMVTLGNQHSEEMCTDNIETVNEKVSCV
* hit, by the source's call; . = no result shown. An excerpt weighted towards active compounds, which were near 3.3% of everything screened.

SMILES	NRP1-CendR mod	Lipid droplet	sPLA2-III inh	M18AAP inhibitor	Arrestin-AP2 inh	HTR2A ag
COc1cc2c(cc1OC)C(=O)C(Br)CC2 (stereo not drawn)	25.5*	.	.	.	.	-3.3
OCc1ccccc1SSc1ccccc1CO	8.4	.	8.1	.	21.4	4.2
COc1cccc(N2CCN(S(=O)(=O)c3ccc(-c4coc(C)n4)cc3)CC2)c1	-0.2	-5.3	-8.5	-16.5	22.2	4.9
Cc1onc(-c2ccccc2)c1-c1n[nH]c(=S)n1-c1ccc(C(=O)O)cc1	2.8	1.2	4.4	14.1	2.5	1.3
COC(=O)c1ccc(NC(=S)NCCC2=CCCCC2)cc1	-3.3	.	0.9	-0.9	17.8	-0.1
CCCS(=O)(=O)N1CCCC(C(=O)NC2CCCC(C)C2C)C1 (stereo not drawn)	0.1	11.2	2.9	-2.0	1.8	4.5
COc1ccc(Nc2nccc(-c3cccc(N)c3)n2)cc1	20.5*	24.4	0.8	-11.0	0.0	1.7
O=C(Oc1ccc[nH]c1=O)c1cc([N+](=O)[O-])cc([N+](=O)[O-])c1	-3.6	6.8	-0.2	30.0*	-2.9	-9.1
CN(c1cccc(Cl)c1)S(=O)(=O)c1cccc(C(=O)NCc2ccncc2)c1	24.0*	.	4.9	.	5.2	1.3
CC(=O)N1CCC(=NNC(=O)CSc2cc(C)c(Br)cc2C)CC1	6.7	0.0	0.0	-0.4	-3.6	-1.7
COc1ccccc1-[n+]1c(C)cc(/C=C2\Sc3ccccc3N2C)cc1C	-139.9	-59.3	4.7	47.8*	0.9	-4.5
COc1cc(C(=O)N2CCN(c3ccc([N+](=O)[O-])cc3)CC2)ccc1OCc1c(C)noc1C	19.3*	4.2	2.6	3.8	11.1	-4.8
COC(=O)[C@]12C[C@H](CC(=O)N3CCCC3)C(=O)N(Cc3ccccc3)C1=C[C@H](C1CCCC1)O[C@@H]2C	.	.	-5.3	.	.	.
O=C(Nc1ccc(Cl)cc1C(=O)N1CCCCC1)c1ccco1	3.7	-4.4	0.9	-0.2	1.4	11.5
CCc1oc(C(=O)O)cc1CN(CC)CC	-4.3	18.6	3.5	-6.4	13.7	-0.3
Cc1cc2cc(CNC(=O)c3ccco3)ccc2n1C	30.7*	-2.5	0.6	.	15.6	1.7
O=C(CCN1CCOCC1)NNC(=S)NC(=O)c1ccc(Br)cc1	-4.1	0.2	-2.5	29.6*	11.8	0.3
O=C(CN1C(=O)NC(Cc2ccccc2)C1=O)Nc1ccc(OC(F)(F)F)cc1 (stereo not drawn)	33.6*	.	-0.9	.	-15.7	10.1
CCc1ccc(OCc2nnc(SCc3ccc(C(=O)O)cc3)o2)cc1	12.0	-15.3	-11.8	-4.7	1.4	4.2
O=C(/C=C/c1ccncc1)c1ccc2c(c1)OCCO2	-9.3	0.2	-4.5	10.6	35.2	5.1
Cc1cc(=O)oc2cc(OC(=O)c3ccccc3)ccc12	-10.4	1.7	8.3	-0.2	-5.9	-2.9
Cc1cc(C)c2c(=O)n(CC(=O)NC3CCCC3)sc2n1	3.5	1.1	6.3	56.2*	33.4	4.3
CN(CC(=O)Nc1cccc(F)c1)C(=O)Cn1c(=O)oc2ccccc21	22.6*	.	8.3	.	-0.7	-1.8
CCOC(=O)c1sc2nc(N3CCCC3)c3c(c2c1N)CC(C)(C)OC3	0.6	.	-0.3	7.4	2.9	6.8
Cc1cccc(NC(=S)N=Nc2c(O)[nH]c3ccccc23)c1	10.1	-14.0	20.2*	6.7	8.9	-3.1
SMILES	NRP1-CendR mod	Lipid droplet	sPLA2-III inh	M18AAP inhibitor	Arrestin-AP2 inh	HTR2A ag
OC[C@H]1O[C@H](OCc2ccccc2)[C@H](O[C@@H]2OC[C@@H](O)[C@H](O)[C@H]2O)[C@@H](O)[C@@H]1O	7.1	.	3.0	.	4.7	1.5
O=C(CN1CCN(c2ccc(O)cc2)CC1)Nc1ccc(SC(F)F)cc1	-7.1	29.6	1.0	28.1*	-3.9	-0.5
O=C(CCC(=O)Nc1ccccc1Cl)N/N=C/c1c[nH]c2ccccc12	4.8	-1.5	-10.1	-2.0	.	22.0*
CN1c2ccccc2C(C)(C)C12C=Cc1cc(O)ccc1O2 (stereo not drawn)	-79.5	.	-6.7	29.8*	35.5	2.2
Cc1nnc(SCCOc2ccccc2)s1	50.9*	1.4	1.0	-4.0	9.8	-4.0
Cc1ccc(S(=O)(=O)NC(=O)C2(C)CCN2C(=O)Cc2cccs2)cc1 (stereo not drawn)	0.2	.	15.8	.	.	5.0
COc1cccc(N(C)C(=O)[C@@H](C2CC2)[C@@H](O)c2ccc(Cl)cc2)c1	.	.	-4.9	.	.	.
S=C(NCCCN1CCOCC1)NC1CCCC1	6.0	3.2	8.9	-5.2	8.9	-1.4
CC(C)[C@H](NC(=O)c1c(F)cccc1F)C(=O)OCC(=O)NNC(=O)c1ccccc1	21.1*	.	5.4	.	.	-4.7
Cc1ccccc1S(=O)(=O)N(C)C[C@H]1OCc2cnnn2CCCC(=O)N([C@H](C)CO)C[C@H]1C	-9.8	.	7.5	.	.	-1.6
COc1ccc(C2=CC(c3ccc(F)cc3)n3nnnc3N2)cc1 (stereo not drawn)	35.4*	.	-9.4	-2.5	31.5	2.2
Cc1cc(NC(=O)c2ccc(Cl)cc2Cl)n(-c2ccccc2)n1	18.2*	.	-4.2	.	-4.8	-1.4
OC[C@@H]1CN(CCN2CCOCC2)C[C@H](n2cnc3c(Nc4ccccc4)ncnc32)O1	1.6	.	-7.3	.	.	4.6
CCC/C=N/Nc1nc2ccccc2s1	0.4	30.7	4.3	35.3*	-0.3	-2.2
Cc1c(C(=O)OCC[N+]2(C)CCCCC2)oc2ccccc12	47.8*	0.2	6.1	1.6	-8.5	0.3
O=C(NCCN1CCOCC1)c1ccccc1-c1ccccc1	-2.3	10.9	8.2	-10.3	18.5	2.2
CCN(CC)C(=O)C1CCCN(C(=O)Nc2ccc3nsnc3c2)C1 (stereo not drawn)	33.5*	.	2.8	8.6	0.6	3.8
Nc1[nH]c(C(=O)c2ccccc2)c(-c2ccc3ccccc3c2)c1C(=O)NCc1ccc(F)cc1	.	.	-8.5	.	.	.
Cn1c(SCC(=O)NNC(=O)c2ccccc2)nnc1C1CC1	24.4*	1.2	2.1	-0.7	-1.1	0.6
CCOC(=O)C1=C(N)Oc2cc(O)ccc2C1c1ccccc1 (stereo not drawn)	-0.5	-1.5	-6.5	-3.2	0.5	-3.5
Cc1ccc2c(c1)C(=O)C(=O)N2CCCOc1ccccc1C	-5.6	1.7	14.6	7.9	8.0	1.0
COc1ccc(-c2ccc3c(n2)CCCN3Cc2ccccc2C(F)(F)F)cc1	.	.	16.6	.	.	.
COc1ccc(-c2noc(CN(C(=O)c3ccc4c(c3)OCO4)C(C)C)n2)cc1	27.5*	-8.2	-6.8	-4.7	24.5	-3.2
